Activity calls are given as the source filed them. The rule behind the calls is not given here.
Legend:
[1] = tested on: SJSA-1; experiment: Cellular uptake in human SJSA1 cells expressing wild type p53 at 1 to 5 uM after 1 hr by fluorometric analysis; format: ADME, cell-based; conditions: sjsa-1, 1 h
How it was run: (§1)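 SJSA-1 or HCT116 cells were plated at 400,000/well and attached for 24 h. Fluorescein conjugate or free FAM was added at final 1 and 5 µM for 1 h at 37 °C, with DMSO and medium-only controls. Cells were washed three times in warm PBS, scraped and counted. About 10,000 cells/well were read by fluorescence at 485/520 nm; 3 runs per sample.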

[2] = tested on: HCT-116; experiment: Cellular uptake in human HCT116 cells expressing wild type p53 at 1 to 5 uM after 1 hr by fluorometric analysis; format: ADME, cell-based; conditions: hct-116, 1 h; how it was run: as §1
[3] = tested on: SJSA-1; experiment: Cellular uptake in human SJSA1 cells expressing wild type p53 at 5 uM after 1 hr by fluorometric analysis in presence of nutlin-glycine; format: ADME, cell-based; conditions: sjsa-1, 1 h
[4] = tested on: HCT-116; experiment: Cellular uptake in human HCT116 cells expressing wild type p53 at 5 uM after 1 hr by fluorometric analysis in presence of nutlin-glycine; conditions: hct-116, 1 h
[5] = species: Homo sapiens; experiment: Antiproliferative activity against human MDA-MB-435S cells harboring p53 mutant at 10 uM after 5 days by MTS assay; format: functional, cell-based
How it was run: (§2)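 Cells (wild-type or mutant p53) grown in recommended medium with 10% FBS at 37 °C under 5% CO2. Compounds were kept as 1 mmol/L DMSO stocks. Cells were seeded in 96-well plates and treated with serial concentrations (highest 10 µM) for 5 days, then read by MTS. Viability is % of untreated controls, mean SD, n = 4.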

[6] = tested on: HeLa; experiment: Antiproliferative activity against human HeLa cells harboring p53 mutant at 10 uM after 5 days by MTS assay; format: functional, cell-based; how it was run: as §2
[7] = tested on: SW480; experiment: Antiproliferative activity against human SW480 cells harboring p53 mutant at 10 uM after 5 days by MTS assay; format: functional, cell-based; how it was run: as §2
[8] = tested on: HCT-116; experiment: Antiproliferative activity against human HCT116 cells expressing wild type p53 after 5 days by MTS assay; format: functional, cell-based; how it was run: as §2
[9] = tested on: SJSA-1; experiment: Antiproliferative activity against human SJSA1 cells expressing wild type p53 after 5 days by MTS assay; format: functional, cell-based; how it was run: as §2
[10] = tested on: RKO; experiment: Antiproliferative activity against human RKO cells expressing wild type p53 after 5 days by MTS assay; format: functional, cell-based; how it was run: as §2

Row | SMILES | Drug uptake [1] | Drug uptake [2] | Drug uptake [3] | Drug uptake [4] | Activity [5] | Activity [6] | Activity [7] | Activity [8] | Activity [9] | Activity [10]
1 | CCOc1cc(OC)ccc1C1=N[C@@H](c2ccc(Br)cc2)[C@@H](c2ccc(Br)cc2)N1C(=O)N1CCN(CCOC(=O)CNC(=O)c2ccc(C(=O)O)c(-c3c4ccc(=O)cc-4oc4cc(O)ccc34)c2)CC1 (relative stereo) | Active | Active | Not Active | Not Active | – | – | – | – | – | –
2 | CCOc1cc(OC)ccc1C1=N[C@@H](c2ccc(Br)cc2)[C@@H](c2ccc(Br)cc2)N1C(=O)N1CCN(CCOC(=O)CN)CC1 (relative stereo) | – | – | – | – | inactive | inactive | inactive | Dose-dependent effect | Dose-dependent effect | Dose-dependent effect
3 | COc1ccc(C2=N[C@@H](c3ccc(Cl)cc3)[C@@H](c3ccc(Cl)cc3)N2C(=O)N2CCNC(=O)C2)c(OC(C)C)c1 (relative stereo) | – | – | – | – | inactive | inactive | inactive | Dose-dependent effect | Dose-dependent effect | Dose-dependent effect

Reference: ChEMBL document CHEMBL2346594, “Synthesis and evaluation of an imidazole derivative-fluorescein conjugate” (Bioorg Med Chem, 2013)
